Measurements from ChEMBL document CHEMBL1136718, “Synthesis and cytotoxic activity of carboxamide derivatives of benzo[b][1,6]naphthyridines” (J Med Chem, 2003).

Key:
[1] = test system: Jurkat; experiment: Growth inhibitory activity against human Jurkat leukemia cell line (JLC); format: functional, cell-based
Procedure, shortened: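 Human Jurkat leukemia (JL_C) cells seeded at 3.75 × 10³/well and grown 4 days with drug. Growth read by sulforhodamine assay. IC50 is the drug concentration that reduces cell number to 50% of control cultures. Independent assays run in duplicate.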

[2] = test system: Lewis lung carcinoma cell line; experiment: Growth inhibitory activity against murine Lewis lung carcinoma cell line; format: functional, cell-based; conditions: Mus musculus
Procedure, shortened: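 Lewis lung carcinoma cells seeded at 10³/well and cultured 4 days with drug. Growth measured by sulforhodamine assay. IC50 is the concentration reducing cell number to 50% of control cultures. Independent duplicate assays.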

[3] = test system: Mus musculus; experiment: Number of mice(with Colon 38 tumors) cured after treatment of 5.9 mg/kg/day single dose out of 5 mice; format: functional
Procedure, shortened: (§1)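 BDF1 mice bearing subcutaneous Colon 38 tumors (flank implants of 1 mm³ fragments) were treated at a diameter of about 4-6 mm. They received one intraperitoneal dose of the hydrochloride salt in distilled water, 0.01 mL/g. A cure is a mouse with no measurable tumor 20 days after treatment began, reported over the total mice per group.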

[4] = test system: Mus musculus; experiment: In vivo antitumor activity against subcutaneous Colon 38 tumors in mice determined as delay in growth after 5.9 mg/kg/day single dose; format: functional
Procedure, shortened: (§2)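 Colon 38 fragments (1 mm³) implanted subcutaneously in one flank of BDF1 mice. Treated at a tumor diameter of about 4-6 mm (7-8 days), five mice per group. A single intraperitoneal dose was given as the hydrochloride in distilled water, 0.01 mL/g. Calipers three times weekly, volume = 0.52a²b. Growth delay is the time for mean volume to reach 4-fold the pretreatment volume.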

[5] = test system: P388; experiment: Growth inhibitory activity against murine P388 leukemia cells; format: functional, cell-based; conditions: Mus musculus
Procedure, shortened: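 P388 murine leukemia cells plated at 4.5 × 10³/well and exposed to drug for 3 days. Growth read by [3H]TdR uptake. IC50 is the concentration reducing cell number to 50% of control. Independent assays done in duplicate.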

[6] = Ratio of growth inhibitory activity against human Jurkat leukemia cell line (JLA- resistant to amsacrine) to that of Jurkat leukemia cell line; format: functional
Procedure, shortened: (§3)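 Parent Jurkat (JL_C) cells and the amsacrine-resistant (JL_A) or doxorubicin-resistant (JL_D) sublines each seeded at 3.75 × 10³/well. Cultured 4 days with drug and read by sulforhodamine assay. The ratio is the subline IC50 divided by the JL_C IC50. Duplicate independent assays.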

[7] = Ratio of growth inhibitory activity against human Jurkat leukemia cell line (JLD- resistant to doxorubicin) to that of Jurkat leukemia cell line; format: functional; procedure, shortened: as §3
[8] = test system: Mus musculus; experiment: Number of mice(with Colon 38 tumors) cured after treatment of 13.3 mg/kg/day dose given as 3 times in a day for 4 days out of 5 mice; format: functional
[9] = test system: Mus musculus; experiment: In vivo antitumor activity against subcutaneous Colon 38 tumors in mice determined as delay in growth after 13.3 mg/kg/day dose given as 3 times in a day for 4 days; format: functional
[10] = test system: Mus musculus; experiment: Number of mice(with Colon 38 tumors) cured after treatment of 3.9 mg/kg/day dose given as 3 times in a day for 4 days out of 5 mice; format: functional
[11] = test system: Mus musculus; experiment: In vivo antitumor activity against subcutaneous Colon 38 tumors in mice determined as delay in growth after 3.9 mg/kg/day dose given as 3 times in a day for 4 days; format: functional
[12] = test system: Mus musculus; experiment: Number of mice(with Colon 38 tumors) cured after treatment of 13.3 mg/kg/day single dose out of 5 mice; format: functional; procedure, shortened: as §1
[13] = test system: Mus musculus; experiment: In vivo antitumor activity against subcutaneous Colon 38 tumors in mice determined as delay in growth after 13.3 mg/kg/day single dose; format: functional; procedure, shortened: as §2
[14] = test system: Mus musculus; experiment: Number of mice(with Colon 38 tumors) cured after treatment of 5.9 mg/kg/day single dose out of 10 mice; format: functional; procedure, shortened: as §1
[15] = test system: Mus musculus; experiment: Number of mice(with Colon 38 tumors) cured after treatment of 8.9 mg/kg/day single dose out of 4 mice; format: functional; procedure, shortened: as §1
[16] = test system: Mus musculus; experiment: Number of mice(with Colon 38 tumors) cured after treatment of 3.9 mg/kg/day single dose out of 4 mice; format: functional; procedure, shortened: as §1
[17] = test system: Mus musculus; experiment: In vivo antitumor activity against subcutaneous Colon 38 tumors in mice determined as delay in growth after 3.9 mg/kg/day single dose; format: functional; procedure, shortened: as §2
[18] = test system: Mus musculus; experiment: In vivo antitumor activity against subcutaneous Colon 38 tumors in mice determined as delay in growth after 8.9 mg/kg/day single dose; format: functional; procedure, shortened: as §2
[19] = test system: Mus musculus; experiment: Number of mice(with Colon 38 tumors) cured after treatment of 65 mg/kg/day dose given as 3 times in a day for 4 days out of 5 mice; format: functional
[20] = test system: Mus musculus; experiment: In vivo antitumor activity against subcutaneous Colon 38 tumors in mice determined as delay in growth after 65 mg/kg/day dose given as 3 times in a day for 4 days; format: functional
[21] = test system: Mus musculus; experiment: Number of mice(with Colon 38 tumors) cured after treatment of 65 mg/kg/day dose given as 2 times in a day for 2 days out of 5 mice; format: functional
[22] = test system: Mus musculus; experiment: In vivo antitumor activity against subcutaneous Colon 38 tumors in mice determined as delay in growth after 65 mg/kg/day dose given as 2 times in a day for 2 days; format: functional
[23] = test system: Mus musculus; experiment: Number of mice(with Colon 38 tumors) cured after treatment of 30 mg/kg/day single dose out of 5 mice; format: functional
[24] = test system: Mus musculus; experiment: In vivo antitumor activity against subcutaneous Colon 38 tumors in mice determined as delay in growth after 30 mg/kg/day single dose; format: functional
[25] = test system: Mus musculus; experiment: Number of mice(with Colon 38 tumors) cured after treatment of 2.6 mg/kg/day single dose out of 5 mice; format: functional; procedure, shortened: as §1
[26] = test system: Mus musculus; experiment: Number of mice(with Colon 38 tumors) cured after treatment of 3.9 mg/kg/day single dose out of 5 mice; format: functional; procedure, shortened: as §1
[27] = test system: Mus musculus; experiment: In vivo antitumor activity against subcutaneous Colon 38 tumors in mice determined as delay in growth after 2.6 mg/kg/day single dose; format: functional; procedure, shortened: as §2
[28] = test system: Mus musculus; experiment: Number of mice(with Colon 38 tumors) cured after treatment of 8.9 mg/kg/day single dose out of 5 mice; format: functional; procedure, shortened: as §1
[29] = test system: Mus musculus; experiment: Number of mice(with Colon 38 tumors) cured after treatment of 200 mg/kg/day dose given as 2 times in a day for 7 days out of 5 mice; format: functional
[30] = test system: Mus musculus; experiment: In vivo antitumor activity against subcutaneous Colon 38 tumors in mice determined as delay in growth after 200 mg/kg/day dose given as 2 times in a day for 7 days; format: functional
[31] = test system: Mus musculus; experiment: Number of mice(with Colon 38 tumors) cured after treatment of 45 mg/kg/day dose given as 3 times in a day for 4 days out of 5 mice; format: functional
[32] = test system: Mus musculus; experiment: In vivo antitumor activity against subcutaneous Colon 38 tumors in mice determined as delay in growth after 45 mg/kg/day dose given as 3 times in a day for 4 days; format: functional
[33] = test system: Mus musculus; experiment: Number of mice(with Colon 38 tumors) cured after treatment of 2.6 mg/kg/day dose given as 3 times in a day for 4 days out of 5 mice; format: functional
[34] = test system: Mus musculus; experiment: In vivo antitumor activity against subcutaneous Colon 38 tumors in mice determined as delay in growth after 2.6 mg/kg/day dose given as 3 times in a day for 4 days; format: functional

Cc1cccc2cc3c(=O)n(CCN(C)C)cc(C(=O)NCCN(C)C)c3nc12
IC50 [1]: 8.5 nM
IC50 [2]: 3.7 nM
Cures [3]: 0
Growth delay [4]: 14 days
IC50 [5]: 6.8 nM
Ratio [6]: 0.7
Ratio [7]: 0.9

COc1cc(NS(C)(=O)=O)ccc1Nc1c2ccccc2nc2ccccc12 [AMSACRINE]
Cures [8]: 0
Growth delay [9]: 2 days

O=C1c2c(O)ccc(O)c2C(=O)c2c(NCCNCCO)ccc(NCCNCCO)c21 [MITOXANTRONE]
Cures [10]: 0
Growth delay [11]: 2 days

CN(C)CCNC(=O)c1cn(C)c(=O)c2cc3ccccc3nc12
IC50 [5]: 14 nM

CCCCn1cc(C(=O)NCCN(C)C)c2nc3c(C)cccc3cc2c1=O
IC50 [1]: 51 nM
IC50 [2]: 15 nM
Cures [3]: 0
Cures [12]: 5
Growth delay [13]: >20 days
Growth delay [4]: 18 days
IC50 [5]: 14 nM
Ratio [6]: 2.3
Ratio [7]: 3

COc1cccc2c1C(=O)c1c(O)c3c(c(O)c1C2=O)C[C@@](O)(C(C)=O)C[C@@H]3O[C@H]1C[C@H](N)[C@H](O)[C@H](C)O1 [DAUNORUBICIN]
Cures [10]: 0
Growth delay [11]: 0 days

CC[C@@]1(O)C(=O)OCc2c1cc1n(c2=O)Cc2cc3ccccc3nc2-1 [CAMPTOTHECIN]
Ratio [6]: 2
Ratio [7]: 1.4

Cc1cccc2cc3c(=O)n(C)cc(C(=O)NCCN(C)C)c3nc12
IC50 [1]: 6.7 nM
IC50 [2]: 1.7 nM
Cures [14]: 10
Cures [15]: 4
Cures [16]: 4
Growth delay [17]: >20 days
Growth delay [4]: >20 days
Growth delay [18]: >20 days
IC50 [5]: 2.1 nM
Ratio [6]: 5.6
Ratio [7]: 7.9

CCc1c2c(nc3ccc(OC(=O)N4CCC(N5CCCCC5)CC4)cc13)-c1cc3c(c(=O)n1C2)COC(=O)[C@]3(O)CC [IRINOTECAN]
Cures [19]: 0
Growth delay [20]: 7 days

Cc1cccc2cc3c(=O)n([C@@H](C)c4ccccc4)cc(C(=O)NCCN(C)C)c3nc12
IC50 [1]: 1070 nM
IC50 [2]: 161 nM
IC50 [5]: 590 nM
Ratio [6]: 0.8
Ratio [7]: 1.1

Cc1cc2c3c(cccc3n1)C(=O)c1cccc(C(=O)NCCN(C)C)c1-2
Cures [21]: 5
Growth delay [22]: >20 days
Ratio [6]: 2.5
Ratio [7]: 2.5

Cc1cccc2cc3c(O)ncc(C(=O)NCCN(C)C)c3nc12
IC50 [1]: 26 nM
IC50 [2]: 10 nM
Cures [23]: 0
Growth delay [24]: 14 days
IC50 [5]: 11 nM
Ratio [6]: 1.9
Ratio [7]: 2.6

COc1ccc(-n2cc(C(=O)NCCN(C)C)c3nc4c(C)cccc4cc3c2=O)cc1OC
IC50 [1]: 9.4 nM
IC50 [2]: 4.4 nM
Cures [25]: 0
Cures [26]: 4
Growth delay [27]: 16 days
Growth delay [17]: >20 days
IC50 [5]: 12 nM
Ratio [6]: 1.3
Ratio [7]: 1.5

Cc1cccc2cc3c(NCCN(C)C)ncc(C(=O)NCCN(C)C)c3nc12
Cures [28]: 0
Growth delay [18]: 6 days
IC50 [5]: 2.4 nM

CN(C)CCNC(=O)c1cccc2cc3ccccc3nc12
Cures [29]: 0
Growth delay [30]: 13 days
IC50 [5]: 71 nM

CN(C)CCNC(=O)c1cn(CCN(C)C)c(=O)c2cc3ccccc3nc12
IC50 [1]: 123 nM
IC50 [2]: 50 nM
IC50 [5]: 54 nM
Ratio [6]: 0.8
Ratio [7]: 1.1

Cc1cccc2cc3c(=O)n(CCN(C)CCCN(C)CCn4cc(C(=O)NCCN(C)C)c5nc6c(C)cccc6cc5c4=O)cc(C(=O)NCCN(C)C)c3nc12
IC50 [1]: 1 nM
IC50 [2]: 4.7 nM
IC50 [5]: 22 nM
Ratio [6]: 0.3
Ratio [7]: 0.4

COc1cc([C@@H]2c3cc4c(cc3[C@@H](O[C@@H]3O[C@@H]5CO[C@@H](C)O[C@H]5[C@H](O)[C@H]3O)[C@H]3COC(=O)[C@H]23)OCO4)cc(OC)c1O [ETOPOSIDE]
IC50 [1]: 160 nM
IC50 [2]: 180 nM
Cures [31]: 0
Growth delay [32]: 1.5 days
IC50 [5]: 150 nM
Ratio [6]: 13
Ratio [7]: 90

COc1cccc2c1C(=O)c1c(O)c3c(c(O)c1C2=O)C[C@@](O)(C(=O)CO)C[C@@H]3O[C@H]1C[C@H](N)[C@H](O)[C@H](C)O1 [DOXORUBICIN]
Cures [33]: 0
Growth delay [34]: 8 days
Ratio [6]: 4.4
Ratio [7]: 13
